Published values gathered from unrelated publications.
Cell line: PC-3
Observed: cell growth or viability
Technique: MTT

SMILES	conditions	IC50
Cc1nc(N(C)c2ccc3c(c2)/C(=C/c2ccccc2Cl)C(=O)N3C)c2ccccc2n1		23.7 µM
CCOc1nc(-c2cccc(O)c2)cc(-c2cc3ccccc3nc2N2CCOCC2)c1C#N	72 h	0.118 µM
Cc1nc(Nc2ccc3c(c2)/C(=C/c2ccccc2C)C(=O)N3)c2ccccc2n1		26.7 µM
Cc1ccc(-c2cc(-c3c(Cl)cccc3Cl)c3c(=O)[nH]c(=O)[nH]c3n2)cc1	48 h	48.9 µM
Cc1nc(Nc2ccc3c(c2)CC(=O)N3)c2ccccc2n1		20.6 µM
Nc1n[nH]c2nc(-c3cccc(O)c3)cc(-c3cc4ccccc4nc3N3CCOCC3)c12	72 h	0.0564 µM
COc1cc2ncnc(N(C)c3ccc4c(c3)/C(=C/c3cccc(Cl)c3)C(=O)N4C)c2cc1OC		5.5 µM
[NH2][Pt]([NH2])([Cl])[Cl]		8.3 µM
COc1ccc(-c2cc(-c3cc(OC)ccc3OC)c3c(=O)[nH]c(=O)[nH]c3n2)cc1	48 h	19.1 µM
COc1cccc2c1C(=O)c1c(O)c3c(c(O)c1C2=O)C[C@@](O)(C(=O)CO)C[C@@H]3O[C@H]1C[C@H](N)[C@H](O)[C@H](C)O1	72 h	0.61 µM
Cc1ccc(-c2cc(-c3c(Cl)cccc3Cl)c3c(=O)n(C)c(=O)n(C)c3n2)cc1	48 h	9.89 µM
CCCOc1nc(-c2cccc(O)c2)cc(-c2cc3ccccc3nc2N2CCOCC2)c1C#N	72 h	0.155 µM
COc1ccc(-c2cc(-c3ccc(C)cc3)nc3c2c(=O)n(C)c(=O)n3C)cc1OC	48 h	38.9 µM
CCOc1nc(-c2cccc(O)c2)cc(-c2cc3cc(Cl)ccc3nc2N2CCOCC2)c1C#N	72 h	0.174 µM
